From ChEMBL document CHEMBL1795290, “Simplification of the tetracyclic SIRT1-selective inhibitor MC2141: coumarin- and pyrimidine-based SIRT1/2 inhibitors with different selectivity profile” (Bioorg Med Chem, 2011) come the findings set out here.

The source made the active and inactive calls. No cut-off for these calls is given here.

The target in series [1] is T1, NAD-dependent protein deacetylase sirtuin-2 (Homo sapiens) (UniProt Q8IXJ6).
T1 sequence (whole entry): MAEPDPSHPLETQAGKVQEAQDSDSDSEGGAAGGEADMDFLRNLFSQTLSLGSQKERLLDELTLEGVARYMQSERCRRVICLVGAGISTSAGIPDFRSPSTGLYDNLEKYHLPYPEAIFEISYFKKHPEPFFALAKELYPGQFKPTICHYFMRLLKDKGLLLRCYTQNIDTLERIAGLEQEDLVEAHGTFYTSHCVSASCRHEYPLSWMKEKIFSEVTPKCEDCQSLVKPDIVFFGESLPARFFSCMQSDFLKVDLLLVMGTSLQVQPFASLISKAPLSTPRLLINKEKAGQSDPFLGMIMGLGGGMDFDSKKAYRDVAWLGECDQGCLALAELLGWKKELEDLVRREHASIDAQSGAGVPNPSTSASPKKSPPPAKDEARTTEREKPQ
The series can be described thus: Inhibition of human recombinant SIRT2 expressed in Escherichia coli at 50 uM incubated at 37 degC for 2 hrs by Fluor de Lys fluorescence assay. The gist of the method:
(§1)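 Human recombinant enzymes expressed in E. coli: SIRT1 at 2 U, SIRT2 at 7 U. Two-stage assay with a deacetylation step at 37 °C for 2 h, using Fluor de Lys-SIRT1/2 substrate with NAD+ and compound (50 µM single point or a concentration series). IC50 obtained by curve fitting.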

The test system of series [2] is U-937. The series can be described thus: Induction of granulocytic differentiation in human U937 cells assessed as change in CD11c expression at 50 uM […] by FACS assay. Type of series: functional. For orientation: In flow cytometry, cells or beads pass a laser one at a time.
Series [3] concerns U-937. The series can be described thus: Toxicity in human U937 cells at 50 uM incubated for 30 hrs. The series is classed as cell-based. The note with it: u-937, 30 h.
Series [4] deals with T2, NAD-dependent protein deacetylase sirtuin-1 (Homo sapiens) (UniProt Q96EB6).
T2 sequence (whole entry): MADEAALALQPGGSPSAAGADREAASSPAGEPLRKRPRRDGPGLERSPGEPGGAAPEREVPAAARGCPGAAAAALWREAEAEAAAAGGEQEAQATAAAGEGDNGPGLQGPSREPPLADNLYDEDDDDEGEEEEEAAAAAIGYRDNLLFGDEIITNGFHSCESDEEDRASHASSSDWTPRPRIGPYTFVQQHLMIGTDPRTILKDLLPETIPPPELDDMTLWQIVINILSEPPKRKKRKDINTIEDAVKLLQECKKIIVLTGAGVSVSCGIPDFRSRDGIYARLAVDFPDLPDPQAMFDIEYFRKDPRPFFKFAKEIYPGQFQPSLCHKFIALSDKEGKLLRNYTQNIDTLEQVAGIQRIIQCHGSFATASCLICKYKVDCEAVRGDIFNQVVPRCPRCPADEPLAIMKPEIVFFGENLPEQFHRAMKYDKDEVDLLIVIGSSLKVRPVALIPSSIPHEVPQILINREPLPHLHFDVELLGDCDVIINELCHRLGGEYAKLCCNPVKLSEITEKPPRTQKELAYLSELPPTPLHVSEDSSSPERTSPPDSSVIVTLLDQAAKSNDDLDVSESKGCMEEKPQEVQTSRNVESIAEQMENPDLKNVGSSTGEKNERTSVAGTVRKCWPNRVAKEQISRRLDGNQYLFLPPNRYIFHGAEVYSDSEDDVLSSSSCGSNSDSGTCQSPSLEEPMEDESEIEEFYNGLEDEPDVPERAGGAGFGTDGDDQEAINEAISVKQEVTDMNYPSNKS
The series is described as follows: Inhibition of human recombinant SIRT1 expressed in Escherichia coli at 50 uM incubated at 37 degC for 2 hrs by Fluor de Lys fluorescence assay. The gist of the method:
as §1

In series [5] the test system is U-937. The series can be described thus: Cell cycle arrest in human U937 cells assessed as accumulation at G1/S phase at 50 uM incubated for 30 hrs by flow cytometry. Type of series: functional, cell-based. Summed up:
(§2)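 U937 leukaemia cells were exposed to compound at 50 µM for 30 h. Then 2.5 × 10^5 cells were resuspended in hypotonic buffer (0.1% Triton X-100, 0.1% sodium citrate, 50 µg/mL propidium iodide, RNase A) and kept 30 min in the dark. DNA content was read by flow cytometry and cell-cycle phases were modelled. Run in triplicate.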

Series [6] concerns U-937. The series is described as follows: Induction of apoptosis in human U937 cells assessed as caspase 3/7 activation at 50 uM incubated for 30 hrs by FACS assay based B-Bridge method. The series is classed as functional. The gist of the method:
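U937 cells were treated at 50 µM for 30 h. Apoptosis was scored as caspase 3–7 activation using a caspase 3–7 detection kit, with FACS read-out.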

The target of series [7] is T3, NAD-dependent protein deacetylase sirtuin-2 (Homo sapiens, UniProt Q8IXJ6).
T3 sequence (Q8IXJ6 whole entry): T1 sequence (whole entry)
The series can be described thus: Inhibition of human recombinant SIRT2 expressed in Escherichia coli incubated at 37 degC for 2 hrs by Fluor de Lys fluorescence assay. The gist of the method: as §1

In series [8] the target is T4, NAD-dependent protein deacetylase sirtuin-1 (Homo sapiens, UniProt Q96EB6).
T4 sequence (Q96EB6 whole entry): T2 sequence (whole entry)
The series is described as follows: Inhibition of human recombinant SIRT1 expressed in Escherichia coli incubated at 37 degC for 2 hrs by Fluor de Lys fluorescence assay. Summed up:
as §1

Series [9] deals with U-937. The series can be described thus: Cell cycle arrest in human U937 cells assessed as accumulation at G1 phase at 50 uM incubated for 30 hrs by flow cytometry. The series is classed as functional, cell-based. Summed up:
as §2

Series [10] deals with U-937. The series is described as follows: Cell cycle arrest in human U937 cells assessed as accumulation at G2/M phase at 50 uM incubated for 30 hrs by flow cytometry. Type of series: functional, cell-based. Summed up: as §2

The term inhibition denotes the change of the read-out against control, counted positive when it falls. As for `O=C1Oc2ccc3ccccc3c2CC1C(=O)c1ccncc1` (centres undefined), the inhibition in series [1] came out at 94.5%; in [4] it was 69.3%. Besides, the Activity was over 30% in the series on U-937 [2] and “Non-toxic” in the series with U-937 [3]. Also, the outcome with U-937 [5] was Active.

What is called IC50 is the concentration that inhibits the measured activity by half. Take `O=C1Oc2ccc3ccccc3c2CC1C(=O)c1ccc(-c2ccccc2)cc1` (centres undefined): the Activity with U-937 [6] is on record as 18.4%; in the series with U-937 [2], over 30%; in the series on U-937 [3] it was “Non-toxic”. Besides, the inhibition in series [1] was 88.8%; in [4], 8.9%. In series [7], the IC50 stood at 10 µM.

`O=c1[nH]c(=S)[nH]c(-c2ccc3ccccc3c2)c1Cc1c(O)ccc2ccccc12`: the result in the series on U-937 [6] and with U-937 [9] was Active. The values for the inhibition in series [1] and in series [4] were 47.9% and 83%, respectively. Besides, the outcome in the series on U-937 [2] was inactive. In addition, the IC50 in series [8] stood at 12.4 µM; in series [7] it was 49.9 µM. For the same compound, the Activity entry in the series with U-937 [3] is on record as “Non-toxic”.

Turning to `O=c1[nH]c(=S)[nH]c(CCc2ccccc2)c1Cc1c(O)ccc2ccccc12`, in the series with U-937 [6], the result was Active. Also, the inhibition in series [1] came out at 49.8%; in series [4], 83%. In the series with U-937 [2], the outcome was inactive. Moreover, the results for the IC50 in [8] and in series [7] were 17.5 µM and 50.8 µM, respectively. Besides, the Activity entry with U-937 [3] is recorded as “Non-toxic”.

Regarding `O=C1Oc2ccc3ccccc3c2CC1C(=O)c1ccc2ccccc2c1` (centres undefined), the outcome in the series with U-937 [6] and with U-937 [5] was Active. The inhibition came to 91.1% in [1] and 5.2% in series [4]. Further, the Activity result in the series on U-937 [3] is given as “Non-toxic”. In addition, the IC50 in series [7] was 8.9 µM.

Regarding `O=C(Cc1ccccc1)C1Cc2c(ccc3ccccc23)OC1=O` (centres undefined), the inhibition in [1] amounted to 81.2%; in [4], 11.3%. In addition, the Activity entry in the series on U-937 [3] is given as “Non-toxic”. Besides, in the series with U-937 [5], the result was Active.

On to `O=C1Oc2ccc3ccccc3c2CC1C(=O)c1ccccc1` (centres undefined), for which the outcome with U-937 [6] and in the series with U-937 [5] was Active. Further, the inhibition in [1] was 20.2%; in series [4] it was 32.1%. Further, the IC50 in [8] amounted to 112 µM; in [7], 179 µM. Also, the Activity result with U-937 [3] is “Non-toxic”.

On to `O=C1Oc2ccc3ccccc3c2CC1C(=O)c1ccsc1` (centres undefined), for which the inhibition in series [1] is 78.9%; in series [4], 19.1%. The Activity result in the series on U-937 [3] is “Non-toxic”. In addition, the result with U-937 [5] was Active.

With `O=C1Oc2ccc3ccccc3c2CC1C(=O)c1ccc(Cl)cc1` (centres undefined), the result with U-937 [10] was Active. Also, the inhibition in [1] was determined as 89.5%; in [4], 17.1%. The Activity in the series on U-937 [2] is over 30%; in the series on U-937 [3] it was “Non-toxic”.

For `O=c1nc2oc3ccc4ccccc4c3cc-2c(=O)n1-c1ccccc1`, the result in the series on U-937 [10] was Active. The outcome in the series with U-937 [2] was inactive.

For `Cn1cccc1-c1[nH]c(=S)[nH]c(=O)c1Cc1c(O)ccc2ccccc12`, the result in the series on U-937 [6] and in the series with U-937 [9] was Active. In addition, the figures for the inhibition in series [1] and in [4] were 46.2% and 81.3%, respectively. For the same compound, in the series on U-937 [2], the outcome was inactive. The Activity entry with U-937 [3] is recorded as “Non-toxic”.

In the case of `O=C1Oc2ccc3ccccc3c2CC1C(=O)c1ccco1` (centres undefined), the inhibition in series [1] is 83.3%; in series [4], 28.9%. Further, the Activity result in the series with U-937 [3] is “Non-toxic”. In addition, the outcome with U-937 [5] was Active.
